According to ChEMBL document CHEMBL4819033, “Synthesis of Bioactive Diarylheptanoids from Alpinia officinarum and Their Mechanism of Action for Anticancer Properties in Breast Cancer Cells” (J Nat Prod, 2021):
pIC50: −log10 of the molar value. Activity calls are given as the source filed them. The rule behind the calls is not given here.

How the values were obtained:
MCF7 [1] = assay: Induction of mitochondrial membrane potential loss in human MCF7 cells incubated for 6 hrs by JC1 staining based flow cytometry; assay type: functional, cell-based; conditions: dose 5-10 µM
How it was run: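 JC-1 assay: MCF-7 cells (1 × 10⁵/well) treated at 5 or 10 μM (legend gives 6 h, methods 8 h), stained with JC-1 (5 μg/mL) for 30 min, trypsinised, and analysed by flow cytometry. MMP loss scored from the drop in red fluorescence MFI as fold of vehicle; CCCP 10 μM as positive control. Five repeats in triplicate.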

MCF7 [2] = assay: Induction of apoptosis in human MCF7 cells assessed as increase in sub-G1 cell population at 10 uM after 48 hrs by propidium iodide/RNase A staining based flow cytometric analysis (reference value: 5.4 +/- 2.1 %); assay type: functional
MCF7 [3] = assay: Induction of apoptosis in human MCF7 cells assessed as increase in sub-G1 cell population at 5 uM after 48 hrs by propidium iodide/RNase A staining based flow cytometric analysis (reference value: 5.4 +/- 2.1 %); assay type: functional
MCF7 [4] = assay: Inhibition of colony formation in human MCF7 cells incubated for 10 days by crystal violet staining based assay; assay type: functional, cell-based; conditions: dose 1-5 µM, time 10.0 day
How it was run: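 Clonogenic survival: MCF-7 cells, 1 × 10³ per well, seeded overnight, then grown with 1, 2.5 or 5 μM in complete medium for 10 days. Colonies fixed with MeOH, stained with 0.5% crystal violet in 1:1 MeOH–water, counted. Surviving fraction corrected for plating efficiency, relative to vehicle; triplicates, three repeats.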

MCF7 [5] = assay: Induction of cell cycle arrest in human MCF7 cells assessed as accumulation at G2 phase at 5 to 10 uM incubated for 24 hrs by propidium iodide/RNase A staining based flow cytometry; assay type: functional; conditions: dose 5-10 µM
How it was run: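 For the cell cycle, MCF-7 cells were exposed to vehicle, 5 or 10 μM for 24 h, stained with PI/RNase in 0.1% sodium citrate containing Triton X-100, and phase distribution was quantified by flow cytometry. Three experiments, each in triplicate.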

MCF7 [6] = assay: Antiproliferative activity against human MCF7 cells assessed as reduction in cell viability after 72 hrs by MTT assay; assay type: functional, cell-based; conditions: for pIC50: MCF7, 72 h
How it was run: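 MCF-7 cells (DMEM, 10% FBS, 37 °C, 5% CO2) seeded 5 × 10³/well, left overnight, then exposed to compounds (0−50 μM) for 72 h. MTT added to 0.5 mg/mL final; formazan solubilised overnight with 10% SDS in 0.01 N HCl, absorbance at 570 nm. IC50 taken relative to vehicle (0.1% DMSO) as 100% survival. Triplicate determinations, three independent experiments; paclitaxel as positive control.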

U2OS = assay: Antiproliferative activity against human U2OS cells assessed as reduction in cell viability after 72 hrs by MTT assay; assay type: functional, cell-based
How it was run: (§1)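 U2-OS (ATCC) or INT-407 cells, cultured in DMEM with 10% FBS at 37 °C, 5% CO2, assayed by MTT reduction under the conditions used for MCF-7: 72 h exposure, absorbance at 570 nm, viability relative to 0.1% DMSO vehicle control; INT-407 tested up to 50 μM.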

MCF7 [7] = assay: Induction of lysosomal membrane permeabilization in human MCF7 cells after 6 hrs by AO staining based flow cytometry; assay type: functional, cell-based; conditions: dose 5-10 µM
How it was run: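 MCF-7 cells treated at 5 or 10 μM (0−10 μM) for various periods, washed with PBS, then stained with acridine orange (10 μM, 15 min, 37 °C) and analysed by flow cytometry. LMP measured from green-channel MFI at 6 h as fold of vehicle; five repeats in triplicate.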

MCF7 [8] = assay: Induction of ROS generation in human MCF7 cells at 5 to 10 uM up to 3 hrs by DCFH-DA dye based flow cytometric analysis; assay type: functional, cell-based; conditions: dose 5-10 µM, time hrs <=3
MCF7 [9] = assay: Induction of lysosomal membrane permeabilization in human MCF7 cells at 5 to 10 uM […] by AO staining based flow cytometry; assay type: functional, cell-based; conditions: dose 5-10 µM
MCF7 [10] = assay: Induction of ROS generation in human MCF7 cells at 5 to 10 uM incubated for 6 hrs by DCFH-DA dye based flow cytometric analysis; assay type: functional, cell-based; conditions: dose 5-10 µM
How it was run: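 MCF-7 cells (1 × 10⁵/well) loaded with DCFH-DA (10 μM, 30 min), washed, then exposed to 5 or 10 μM for various periods (6 h quantified); H2O2 100 μM as positive control. DCF green fluorescence (ex 480/em 530 nm) read by flow cytometry, expressed as fold of vehicle. Three repeats in triplicate.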

[11] = Antiproliferative activity against human INT-407 cells assessed as reduction in cell viability up to 50 uM after 72 hrs by MTT assay; assay type: cell-based; conditions: intestine 407, 72 h; how it was run: as §1

| pIC50 (MCF7 [6]) | pIC50 (U2OS) | Structure (SMILES) | Activity (MCF7 [1]) | Activity (MCF7 [2]) | Activity (MCF7 [3]) | inhibition (MCF7 [4]) | Activity (MCF7 [5]) | Activity (MCF7 [6]) | Activity (MCF7 [7]) | Activity (MCF7 [8]) | Activity (MCF7 [9]) | Activity (MCF7 [10]) | Activity [11] |
| --- | --- | --- | --- | --- | --- | --- | --- | --- | --- | --- | --- | --- | --- |
| 5.41 | 4.97 | COc1cc(CC/C=C/C(=O)CCc2ccccc2)ccc1O | Dose-Dependent Effect | 27.5% | 16.3% | Dose-Dependent Effect | Active | Dose-Dependent Effect | Dose-Dependent Effect | inactive | inactive | Active | Non-Toxic |
| < 4.30 |  | COc1cc(CC[C@@H](O)CC(=O)CCc2ccccc2)ccc1O |  |  |  |  |  | Dose-Dependent Effect |  |  |  |  |  |
| < 4.30 |  | COc1cc(CC[C@H](O)CC(=O)CCc2ccccc2)ccc1O |  |  |  |  |  | Dose-Dependent Effect |  |  |  |  |  |
